These results are taken from the array DNA melting data of Ke et al. (doi:10.1101/2024.01.08.574731).

A short description of data set [1]: melting temperature; fluorescence melt of hairpins on a sequencing array, two-state fit, raised by 9.35 °C to match UV melts. As to conditions: sodium 0.088 M. In short, it runs like this: (§1)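 Folding enthalpy and melting temperature were estimated with bootstrapped two-state fits and combined across four replicates by inverse-variance weighting, with fitted temperatures raised by 9.35 °C to match UV melts. The data were Cy3 fluorescence of library hairpins, with annealed Cy3 and quencher oligos, on a sequenced MiSeq flow cell in 50 mM Na-HEPES pH 8.0, 25 mM NaCl, imaged in 2.5 °C steps up to 60 °C and normalised to pre-quench Cy3 and control constructs.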

Data set [2] in a line: folding enthalpy; higher = less favourable; fluorescence melt of hairpins on a sequencing array, two-state fit. As to conditions: sodium 0.088 M. The essentials:
as §1

Take GTGGTGTCGAAAGACCAC (((..(((....)))))): the Tm in data set [1] came out at 47.6 °C. Also, in data set [2], the folding enthalpy is -16.8 kcal/mol.

Turning to GTGGTTCGAAAGAAACAC (((.(((....))).))), in data set [1], the Tm stood at 55.8 °C. The folding enthalpy in data set [2] was -48.8 kcal/mol.

With GTGGTTGGAAACAACCGC (.(((((....))))).), the Tm in data set [1] was found to be 55.7 °C. Also, the folding enthalpy in data set [2] is -31 kcal/mol.

In the case of GTGGTTGGAAACAACTGC (..((((....))))..), the Tm in data set [1] is 43.4 °C. In data set [2], the folding enthalpy was -17.6 kcal/mol.

On to GTGTAACCGAAAGGTCAC (((..(((....)))))), for which the Tm in data set [1] was 43.6 °C. For the same sequence, the folding enthalpy in data set [2] is -22.6 kcal/mol.

In the case of GTGTAAGGAAACTTACGC (.(((((....))))).), in data set [1], the Tm was determined as 45.3 °C. For the same sequence, the folding enthalpy in data set [2] is -25.7 kcal/mol.

Regarding GTGTACCGAAAGGTCCAC (((.(((....))).))), in data set [1], the Tm stood at 48.1 °C. Also, the folding enthalpy in data set [2] was -31 kcal/mol.

GTGTACGAAAGTAAACAC ((((((....)))..))): in data set [1], the Tm amounted to 42.6 °C. Moreover, the folding enthalpy in data set [2] is -25.1 kcal/mol.

GTGTACGAAAGTAGCAC ((((((....))).))): the Tm in data set [1] was 42.9 °C. Besides, the folding enthalpy in data set [2] was -23.6 kcal/mol.

As to GTGTACGAAAGTAGTCAC ((((((....)))..))), the Tm in data set [1] was found to be 30.9 °C. The folding enthalpy in data set [2] is -12.2 kcal/mol.

Take GTGTACGGAAACGTGCAC (((.(((....))).))): in data set [1], the Tm was found to be 55.3 °C. Besides, in data set [2], the folding enthalpy is -28.3 kcal/mol.

GTGTAGCGAAAGCTCCAC (((.(((....))).))): the Tm in data set [1] is 48 °C. The folding enthalpy in data set [2] is -31.7 kcal/mol.

For GTGTAGCGAAAGCTTCAC (((.(((....))).))), in data set [1], the Tm is 51.8 °C. The folding enthalpy in data set [2] was -32 kcal/mol.

With GTGTAGGCGAAAGCCCAC (((..(((....)))))), the Tm in data set [1] worked out at 44.5 °C. Also, the folding enthalpy in data set [2] is -17.4 kcal/mol.

For GTGTAGGGAAACCTATGC (..((((....))))..), the Tm in data set [1] was 30.9 °C. In addition, the folding enthalpy in data set [2] was -12.2 kcal/mol.

As for GTGTAGGGAAACCTGCAC (((.(((....))).))), the Tm in data set [1] worked out at 50.3 °C. Moreover, the folding enthalpy in data set [2] was -29.7 kcal/mol.

Turning to GTGTATGGAAACACACAC ((((.((....)).)))), in data set [1], the Tm was determined as 38.1 °C. Moreover, in data set [2], the folding enthalpy was -26.1 kcal/mol.

As to GTGTATGGAAACATACAC (((((((....))))))), the Tm in data set [1] was determined as 57.2 °C. For the same sequence, the folding enthalpy in data set [2] was -42 kcal/mol.

Turning to GTGTCAGGAAACTGGCAC (((.(((....))).))), in data set [1], the Tm came to 54.4 °C. In addition, the folding enthalpy in data set [2] was -39.4 kcal/mol.

Consider GTGTCATCGAAAGATCAC (((..(((....)))))), for which the Tm in data set [1] amounted to 32.4 °C. The folding enthalpy in data set [2] was -17.1 kcal/mol.

With GTGTCCGAAAGGAGTCAC ((((((....)))..))), the Tm in data set [1] was 35 °C. Further, in data set [2], the folding enthalpy was -19.1 kcal/mol.

For GTGTCCGAAAGGATGCAC ((((((....)))..))), the Tm in data set [1] was found to be 42.9 °C. Besides, the folding enthalpy in data set [2] was -15.8 kcal/mol.

In the case of GTGTCCGAAAGGATTCAC ((((((....)))..))), in data set [1], the Tm turned out to be 35.3 °C. In data set [2], the folding enthalpy is -16.3 kcal/mol.

As for GTGTCCGGAAACGGATAC ((.((((....)))).)), in data set [1], the Tm came out at 53.3 °C. The folding enthalpy in data set [2] was -38.6 kcal/mol.

Consider GTGTCGCCGAAAGGCCAC (((..(((....)))))), for which, in data set [1], the Tm worked out at 44.4 °C. The folding enthalpy in data set [2] was -15 kcal/mol.

Turning to GTGTCGCGAAAGCGTCAC (((.(((....))).))), in data set [1], the Tm was found to be 63 °C. In addition, the folding enthalpy in data set [2] is -31.9 kcal/mol.

For the sequence GTGTCTGGAAACGGACAC (((((.(....).))))), in data set [1], the Tm turned out to be 54 °C. Moreover, the folding enthalpy in data set [2] was -41.3 kcal/mol.

In the case of GTGTGAACGAAAGTTCAC (((..(((....)))))), the Tm in data set [1] worked out at 65.6 °C. Besides, the folding enthalpy in data set [2] is -12.9 kcal/mol.

GTGTGAGGAAACTTACGC (.((.((....)).)).): the Tm in data set [1] turned out to be 33.7 °C. Besides, in data set [2], the folding enthalpy is -17.7 kcal/mol.

Regarding GTGTGAGGAAACTTGCAC (((..((....))..))), the Tm in data set [1] turned out to be 35.1 °C. In addition, in data set [2], the folding enthalpy was -28 kcal/mol.

On to GTGTGCGAAAGCACGCAC ((((((....)))..))), for which the Tm in data set [1] is 61.1 °C. In data set [2], the folding enthalpy is -9.49 kcal/mol.

With GTGTGCGAAAGCATTCAC ((((((....)))..))), the Tm in data set [1] worked out at 38.3 °C. In data set [2], the folding enthalpy is -15.8 kcal/mol.

For the sequence GTGTGCGGAAACACACAC (((((.(....).))))), the Tm in data set [1] came to 51.8 °C. For the same sequence, the folding enthalpy in data set [2] is -36.2 kcal/mol.

In the case of GTGTGCGGAAACGCGCAC (((.(((....))).))), the Tm in data set [1] is 67.7 °C. In addition, the folding enthalpy in data set [2] is -27.7 kcal/mol.

Turning to GTGTGGGGAAACCTACGC (.((.((....)).)).), in data set [1], the Tm came to 39.2 °C. Further, the folding enthalpy in data set [2] was -24.1 kcal/mol.

Regarding GTGTGTCGAAAGACTCAC (((.(((....))).))), the Tm in data set [1] worked out at 53.2 °C. Besides, the folding enthalpy in data set [2] was -40.9 kcal/mol.
